According to publication PMC3346673 (Toxicological and environmental chemistry, 2012):
Where two headings read alike, the source gives them in different places.

What was measured:
[1] = tested on: Escherichia coli strain WP2 uvrA; assay: Ames test for mutagenic activity; format: cell-based; conditions: reversion of mutations in the tryptophan operon
[2] = Biodistribution of NBMI in plasma and tissues after oral gavage; format: in vivo, rat (Sprague Dawley); conditions: for concentration at 1 h / concentration at 2 h / concentration at 8 h / concentration at 24 h: male, Sprague Dawley, rat, 100 mg kg^−1
How it was run: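 Twelve-hour-fasted male Sprague-Dawley rats were gavaged with 100 mg kg−1 test compound in corn oil, three per time point. Jugular-cannula blood was taken at 1, 2, 8 and 24 h into heparin and spun at 4°C; tissues were excised and weighed. Samples were DTT-reduced, then analysed by LC-MS:MS: Synergi Polar RP column, ammonium formate pH 3.5/acetonitrile gradient, ESI MRM.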

rats = assay: Oral up/down LD-50 determination, gavage in corn oil; format: in vivo, rat (Wistar)
How it was run: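 Up/down design in 3 female Wistar rats (206–208 g). Test compound was suspended in corn oil and given by gavage, three times daily to reach the top level. Testing stopped at 5 g kg−1 body weight.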

rats injected with HgCl2 = format: in vivo, rat (Harlan Sprague-Dawley); conditions: for mercury concentration in feces / mercury concentration in urine: 5 day collection, mean ± SEM
How it was run: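 Mature male Harlan Sprague-Dawley rats (389–397 g), four groups of six, housed in pairs. HgCl2 was given sc at 4.06 mg kg−1 in saline under brief isoflurane. Test compound (42.3 mg kg−1, DMSO plus PBS) was given sc 20–30 min later. Non-recipients got saline, so each rat had two injections. Rats were weighed before treatment and before day-6 sacrifice; organs were blotted and weighed. Behaviour was recorded.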

Endotoxin activity = conditions: 1 mg mL^−1, tested undiluted to 1:512 dilution
[3] = Group 2 NBMI only, sc 42.3 mg kg^−1, mean ± St Dev
[4] = Group 4 HgCl2 (4.06 mg kg^−1 sc) + NBMI (42.3 mg kg^−1 sc), mean ± St Dev

Q: With O=C(NCCS)c1cccc(C(=O)NCCS)c1 [NBMI, N,N′-bis(2-mercaptoethyl)isophthalamide] as the compound, how does the “mutagenicity, Ames analysis” value [1] read?
A: non-mutagenic

Q: What about the concentration at 1 h ([2]; bone marrow, po) of the same compound?
A: 12.5 ± 7.4 ng/g

Q: And the concentration at 2 h ([2]; bone marrow, po)?
A: 65.7 ± 51.6 ng/g

Q: What about the concentration at 8 h ([2]; bone marrow, po) of the same compound?
A: 6.88 ± 0.62 ng/g

Q: What about the concentration at 24 h ([2]; bone marrow, po) of the same compound?
A: 3.76 ± 0.77 ng/g

Q: And the concentration at 1 h ([2]; brain, po)?
A: 6.1 ± 2.6 ng/g

Q: And the concentration at 2 h ([2]; brain, po)?
A: 51.8 ± 43.9 ng/g

Q: And the concentration at 8 h ([2]; brain, po)?
A: 2.57 ± 0.34 ng/g

Q: And the concentration at 24 h ([2]; brain, po)?
A: 2.09 ± 0.41 ng/g

Q: What about the concentration at 1 h ([2]; kidney, po) of the same compound?
A: 61.3 ± 42.7 ng/g

Q: What about the concentration at 2 h ([2]; kidney, po) of the same compound?
A: 145 ± 89.9 ng/g

Q: And the concentration at 8 h ([2]; kidney, po)?
A: 45.1 ± 3.4 ng/g

Q: And the concentration at 24 h ([2]; kidney, po)?
A: 36.9 ± 3.7 ng/g

Q: What about the concentration at 1 h ([2]; liver, po) of the same compound?
A: 165 ± 144 ng/g

Q: And the concentration at 2 h ([2]; liver, po)?
A: 272 ± 274 ng/g

Q: What about the concentration at 8 h ([2]; liver, po) of the same compound?
A: 23.3 ± 2.2 ng/g

Q: What about the concentration at 24 h ([2]; liver, po) of the same compound?
A: 14.2 ± 2.3 ng/g

Q: What about the concentration at 1 h ([2]; plasma, po) of the same compound?
A: 0.588 ± 0.09 µg/mL

Q: What about the concentration at 2 h ([2]; plasma, po) of the same compound?
A: 0.883 ± 0.216 µg/mL

Q: What about the concentration at 8 h ([2]; plasma, po) of the same compound?
A: 0.391 ± 0.014 µg/mL

Q: And the concentration at 24 h ([2]; plasma, po)?
A: 0.118 ± 0.029 µg/mL

Q: What about the concentration at 1 h ([2]; small intestine, po) of the same compound?
A: 7430 ± 3200 ng/g

Q: And the concentration at 2 h ([2]; small intestine, po)?
A: 8530 ± 5320 ng/g

Q: And the concentration at 8 h ([2]; small intestine, po)?
A: 1560 ± 826 ng/g

Q: And the concentration at 24 h ([2]; small intestine, po)?
A: 1040 ± 396 ng/g

Q: And the concentration at 1 h ([2]; spleen, po)?
A: 12.1 ± 5.2 ng/g

Q: What about the concentration at 2 h ([2]; spleen, po) of the same compound?
A: 153 ± 129 ng/g

Q: What about the concentration at 8 h ([2]; spleen, po) of the same compound?
A: 16.8 ± 1.5 ng/g

Q: What about the concentration at 24 h ([2]; spleen, po) of the same compound?
A: 12.7 ± 2.7 ng/g

Q: What about the concentration at 1 h ([2]; subcutaneous fat, oral) of the same compound?
A: 420 ± 419 ng/g

Q: And the concentration at 2 h ([2]; subcutaneous fat, oral)?
A: 683 ± 531 ng/g

Q: What about the concentration at 8 h ([2]; subcutaneous fat, oral) of the same compound?
A: 17.3 ± 7.4 ng/g

Q: And the concentration at 24 h ([2]; subcutaneous fat, oral)?
A: 7 ± 0.7 ng/g

Q: What about the “clearance from the body from peak values within 24 hours of ingestion” value ([2]; oral gavage) of the same compound?
A: about 90%

Q: And the “time of highest concentration in plasma and all tissues” value ([2]; post ingestion, oral gavage)?
A: 2 h

Q: And the LD-50 (rats; oral gavage in corn oil, female Wistar rats)?
A: > 5 g kg^−1 body weight

Q: What about the “signs of toxicity in LD-50 study” value (rats; up to 5 g NBMI kg^−1 body weight, gavaged 3 times daily) of the same compound?
A: no death or other signs of toxicity with the exception of some diarrhea

Q: And the “Body Mass Post Treatment” value (rats injected with HgCl2; [3])?
A: 374.4 ± 27.7 g

Q: What about the “Organ Mass Brain (Post Treatment)” value (rats injected with HgCl2; [3]) of the same compound?
A: 1.85 ± 0.04 g

Q: What about the “Organ Mass Kidney (Post Treatment)” value (rats injected with HgCl2; [3]) of the same compound?
A: 2.80 ± 0.56 g

Q: What about the “Organ Mass Liver (Post Treatment)” value (rats injected with HgCl2; [3]) of the same compound?
A: 11.7 ± 1.8 g

Q: And the “clinically observed toxic effects” value (rats injected with HgCl2; Group 4 Hg + NBMI versus Hg Only)?
A: exhibited no signs of discomfort

Q: What about the “Body Mass Post Treatment” value (rats injected with HgCl2; [4]) of the same compound?
A: 356.9 ± 46.8 g

Q: And the “Organ Mass Brain (Post Treatment)” value (rats injected with HgCl2; [4])?
A: 1.88 ± 0.10 g

Q: What about the “Organ Mass Kidney (Post Treatment)” value (rats injected with HgCl2; [4]) of the same compound?
A: 3.88 ± 0.69 g

Q: And the “Organ Mass Liver (Post Treatment)” value (rats injected with HgCl2; [4])?
A: 11.0 ± 2.1 g

Q: What about the “mercury concentration in feces” value (rats injected with HgCl2; Hg and NBMI group) of the same compound?
A: 23447±4877 Ppb

Q: What about the “mercury concentration in urine” value (rats injected with HgCl2; Hg and NBMI group) of the same compound?
A: 242±52.7 Ppb

Q: And the “mercury concentration in feces” value (rats injected with HgCl2; NBMI Only group)?
A: 110±30 Ppb

Q: What about the “mercury concentration in urine” value (rats injected with HgCl2; NBMI Only group) of the same compound?
A: 0.30±0.1 Ppb

Q: What about the “effect on organ mercury levels” value (rats injected with HgCl2; single sc dose of NBMI, organs 5-6 days after injection) of the same compound?
A: did not reduce the mercury levels in the organs

Q: And the endotoxin content (Endotoxin activity)?
A: less than one
